Measurements published in ChEMBL document CHEMBL1126267, “A novel synthesis and potent antiinflammatory activity of 4-hydroxy-2(1H)-oxo-1-phenyl-1,8-naphthyridine-3-carboxamides” (1992).

Legend:
Type in all cases: functional
Conditions in all cases: route oral
Rattus norvegicus [1] = test: Antiinflammatory activity on Zymosan-induced rat's paw edema(ZPE) after peroral administration of 100 mg/kg dose with control swelling of 62.8%
In short: (§1)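 Male Wistar rats weighing about 150 g were dosed orally with compound suspended in 5% arabic gum. 1 h later, 1% zymosan in 0.1 mL saline was injected subplantarly into the hind paw. Paw volume was measured by plethysmograph before dosing and 4 h after zymosan, with edema as the volume difference. Inhibition % was derived from mean swelling versus the control group.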

Rattus norvegicus [2] = test: Inhibition of carrageenan-induced rat's paw edema (CPE) after peroral administration of 100 mg/kg dose.
In short: (§2)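 Male Wistar rats (about 150 g) were dosed orally with compound suspended in 5% arabic gum, 1 h before a subplantar hind-paw injection of 0.1 mL saline. The irritant was 1% zymosan for 33 or 1% λ-carrageenin for 34. Paw volume was measured by plethysmograph before dosing and at 4 h (zymosan) or 3 h (carrageenin). Swelling is relative to initial volume, as mean ± SEM. % inhibition is versus the control group's mean swelling.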

Rattus norvegicus [3] = test: Compound was tested for the inhibition of rat reversed passive Arthus pleurisy after peroral administration of 100 mg/kg dose at 4.47*10e6 no of cells with 5.72*10e6 cells of control
In short: (§3)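 Male Wistar rats (about 250 g) under ether received 0.2 mL rabbit anti-egg-albumin antiserum intrapleurally. Thirty min later they got 15 mg EA/100 g body weight in 0.1 mL saline iv. Compounds were given orally beforehand. Rats were killed 4.5 h after induction and the thoracic cavity rinsed with 5 mL saline. Exudate volume and infiltrated cell count were read as mean ± SE. % inhibition is versus control.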

Rattus norvegicus [4] = test: Inhibition of Zymosan-induced rat's paw edema(ZPE) after peroral administration of 100 mg/kg dose.; in short: as §2
Rattus norvegicus [5] = test: Compound was tested for the inhibition of rat reversed passive Arthus pleurisy after peroral administration of 100 mg/kg dose at 0.8 mL of exudate volume with 0.84 mL of control (injected intrapleurally)
In short: (§4)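 Male Wistar rats (about 250 g) were given compound orally before the antiserum. Under ether anesthesia, 0.2 mL rabbit anti-egg albumin antiserum was injected intrapleurally. After 30 min, egg albumin (15 mg/100 g body weight in 0.1 mL saline) was given iv. Rats were killed 4.5 h later and the thoracic cavity was rinsed with 5 mL saline. Exudate volume and infiltrated cell number were measured, with inhibition % versus controls as mean ± SEM.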

Rattus norvegicus [6] = test: Antiinflammatory activity on Carrageenan rat's paw edema(CPE) after peroral administration of 100 mg/kg dose with control swelling of 68.1%
Rattus norvegicus [7] = test: Antiinflammatory activity on Carrageenan rat's paw edema(CPE) after peroral administration of 100 mg/kg dose with control swelling of 64.2%
Rattus norvegicus [8] = test: Antiinflammatory activity on Zymosan-induced rat's paw edema(ZPE) after peroral administration of 100 mg/kg dose with control swelling of 71.7%; in short: as §1
Rattus norvegicus [9] = test: Compound was tested for the inhibition of rat reversed passive Arthus pleurisy after peroral administration of 100 mg/kg dose at 0.65 mL of exudate volume with 0.82 mL of control (injected intrapleurally); in short: as §3
Rattus norvegicus [10] = test: Compound was tested for the inhibition of rat reversed passive Arthus pleurisy after peroral administration of 100 mg/kg dose at 6.01*10e6 no of cells with 7.4*10e6 cells of control; in short: as §3
Rattus norvegicus [11] = test: Compound was tested for the inhibition of rat reversed passive Arthus pleurisy after peroral administration of 100 mg/kg dose at 3.43+/-0.11*10e6 no of cells with 3.62*10e6 cells of control; in short: as §3
Rattus norvegicus [12] = test: Compound was tested for the inhibition of rat reversed passive Arthus pleurisy after peroral administration of 100 mg/kg dose at 0.62 mL of exudate volume with 0.54 mL of control (injected intrapleurally); in short: as §4
Rattus norvegicus [13] = test: Antiinflammatory activity on Zymosan-induced rat's paw edema(ZPE) after peroral administration of 100 mg/kg dose with control swelling of 62.0%; in short: as §1
Rattus norvegicus [14] = test: Antiinflammatory activity on Carrageenan rat's paw edema(CPE) after peroral administration of 100 mg/kg dose with control swelling of 74.7%
Rattus norvegicus [15] = test: Compound was tested for the inhibition of rat reversed passive Arthus pleurisy after peroral administration of 100 mg/kg dose at 3.74*10e6 no of cells with 7.4*10e6 cells of control; in short: as §3
Rattus norvegicus [16] = test: Compound was tested for the inhibition of rat reversed passive Arthus pleurisy after peroral administration of 100 mg/kg dose at 0.64 mL of exudate volume with 0.82 mL of control (injected intrapleurally); in short: as §4

Compound	Swelling (Rattus norvegicus [1]) [%]	inhibition in vivo at 100 mg/kg (Rattus norvegicus [2]) [%]	inhibition in vivo at 100 mg/kg (Rattus norvegicus [3]) [%]	inhibition in vivo at 100 mg/kg (Rattus norvegicus [4]) [%]	inhibition in vivo at 100 mg/kg (Rattus norvegicus [5]) [%]	Swelling (Rattus norvegicus [6]) [%]	Swelling (Rattus norvegicus [7]) [%]	Swelling (Rattus norvegicus [8]) [%]	inhibition in vivo at 100 mg/kg (Rattus norvegicus [9]) [%]	inhibition in vivo at 100 mg/kg (Rattus norvegicus [10]) [%]	inhibition in vivo at 100 mg/kg (Rattus norvegicus [11]) [%]	inhibition in vivo at 100 mg/kg (Rattus norvegicus [12]) [%]	Swelling (Rattus norvegicus [13]) [%]	Swelling (Rattus norvegicus [14]) [%]	inhibition in vivo at 100 mg/kg (Rattus norvegicus [15]) [%]	inhibition in vivo at 100 mg/kg (Rattus norvegicus [16]) [%]
COc1ccc(NC(=O)c2c(O)c3cccnc3n(-c3ccccc3)c2=O)cc1	62.6	-1.9	25.4	0.3	5.1	69.4										
O=C(Nc1ccc(Cl)nc1)c1c(O)c2cccnc2n(-c2ccccc2)c1=O		-4		9.2			66.8	65.1	20.7	18.8						
O=C(Nc1ccc(Cl)cc1)c1c(O)c2cccnc2n(-c2ccccc2)c1=O		2.5		11.6		66.4					18.8	-16.3	54.8			
CCOC(=O)c1c(O)c2cccnc2n(-c2ccccc2)c1=O		15.5		23.5									47.2	63.1		
O=C(NCc1ccncc1)c1c(O)c2cccnc2n(-c2ccccc2)c1=O		15.4		10			54.3	64.5							49.5	22
